An excerpt weighted towards active compounds, which were near 2.6% of everything screened.
NSD2 inh: NSD2 (human) methyltransferase inhibition; O96028; NSD2 peptide methylation, AlphaScreen, 120 min; inhibition, % at 12.5 µM; 0.54% of 310,000 active; AID 743445; in the data active means inhibition above about 50%
SIRT5 inh: sirtuin-5 (human) deacylase inhibition; Q9NXA8; Purified SirT5, succinyl-peptide AMC, trypsin-coupled fluorescence; inhibition, % at 15 µM; 1.1% of 330,000 active; in the data active means inhibition above about 15%
Target sequence (Q9NXA8 whole entry, looked up): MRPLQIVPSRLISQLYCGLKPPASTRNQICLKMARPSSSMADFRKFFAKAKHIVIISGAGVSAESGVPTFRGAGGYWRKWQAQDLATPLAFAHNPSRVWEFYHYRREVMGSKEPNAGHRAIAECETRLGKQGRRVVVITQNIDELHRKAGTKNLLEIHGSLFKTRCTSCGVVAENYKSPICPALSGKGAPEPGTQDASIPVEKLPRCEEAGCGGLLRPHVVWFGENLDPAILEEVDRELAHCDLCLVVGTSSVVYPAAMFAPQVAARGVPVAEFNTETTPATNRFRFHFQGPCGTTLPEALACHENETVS
Casp6 inh: blocks human caspase-6 cleavage activity; inhibition, % at 12.5 µM; purified caspase-6, Z-VEID-R110 cleavage fluorescence; 0.53% of 350,000 active; P55212; AID 686996;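 active means mean inhibition across replicates at least about 35%, with every replicate also reaching that limit, limit read from the data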;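 further: 0% = median of neutral control wells and 100% = no fluorescence left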
Target sequence (P55212 24-179 limits assumed): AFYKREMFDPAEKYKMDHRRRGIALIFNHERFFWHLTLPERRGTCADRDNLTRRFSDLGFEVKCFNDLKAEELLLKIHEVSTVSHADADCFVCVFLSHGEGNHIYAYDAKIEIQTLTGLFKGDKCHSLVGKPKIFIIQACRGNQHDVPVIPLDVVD
Target sequence (P55212 194-293 limits assumed): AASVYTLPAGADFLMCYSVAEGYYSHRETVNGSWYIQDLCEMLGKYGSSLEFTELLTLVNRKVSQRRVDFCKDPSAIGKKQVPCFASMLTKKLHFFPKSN
UCH37 inh: blocks the human deubiquitinase UCH37 | Q9Y5K5 | purified proteasome/UCH37, Ub-AMC cleavage fluorescence | inhibition, % (concentration not given with the values) | 0.33% of 330,000 active | AID 588478;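 active means mean inhibition over replicate wells above about 20%, limit read from the data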;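 further: 0% = compound-free wells with enzyme and 100% = wells lacking proteasome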
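system = Proteasome-associated human UCH37 deubiquitinase | amount = 0.15 nM proteasome as dispensed | medium = pH 7.4 Tris-HCl (50 mM) with ovalbumin, ATP-MgCl2, DTT | incubation = 30 min preincubation with enzyme, 25 min cleavage at room temperature | detection = AMC fluorescence 355/460 nm | read-out basis = percent inhibition | controls = no-proteasome and no-compound wells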
FGF22 binding: FGF22 (human) thermal shift binding. activity (Tm shift, normalised), % at 9.99 µM. Q9HCT0. recombinant FGF22 thermal shift, SYPRO orange fluorescence; percent of sucrose octasulfate shift, DMSO zero. AID 651658. 1.5% of 340,000 active;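 active means mean Tm shift, scaled 0 neutral to 100 positive control, at about 1.3% or above, every replicate too, limit read from the data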
The depositor's hits bear a star; nt = not tested or not shown; ! = repeats disagree.

SMILES	NSD2 inh	SIRT5 inh	Casp6 inh	UCH37 inh	FGF22 binding
O=C(O)COc1ccccc1/C=N/NC(=O)CSc1nnc(SCc2cccc3ccccc23)s1	8	17*	37*	nt	1
Cc1cc(NC(=S)N(Cc2ccc(Cl)cc2)Cc2ccc(C(=O)O)cc2)ccc1Cl	43	5	12	-2	44*
CCOC(=O)c1cc2c(n(-c3ccc(Cl)cc3)c1=O)CCCC2=O	-1	-2	-4	-22	44*
CCOc1cc(N2CCOCC2)c(OCC)cc1NC(=O)c1ccc(OC(C)C)cc1	3	-2	-5	-36	43*
OC(Cc1ccccc1Br)c1ncc(-c2ccc(Cl)cc2)[nH]1 (configuration not stated)	0	1	1	nt	2.7*
COC1=C(Br)C(=O)c2ncccc2C1=O	nt	4	98*	nt	-1
O=C(Oc1ccccc1C(=O)Oc1ccccc1)c1cccnc1	-4	-5	2	3	43*
Cc1ccc(NC2=C/C(=N/S(=O)(=O)c3cccs3)c3ccccc3C2=O)cc1	34	0	2	nt	1
CC1=C(C(=O)N2CCOCC2)C(c2ccc(OC(F)F)cc2)NC(=S)N1c1ccccc1 (configuration not stated)	-1	-1	-2	2	43*
CCc1c(C)nc(SCC(=O)NNC(=O)Cc2ccc(OC)cc2)[nH]c1=O	-7	-2	-4	4	0
O=C(Nc1ccc(Cl)cc1)N1C[C@H]2[C@@H](c3ccccc31)[C@H](CO)N2C(=O)C1CC1	nt	-5	4	nt	0
O=C(O)C(c1ccccc1)N1C(=O)/C(=C\c2ccc(-c3ccc(Br)cc3)o2)SC1=S (configuration not stated)	1	54*	71*	nt	0
COC(=O)C[C@H]1C[C@@H]2c3cc(NS(C)(=O)=O)ccc3O[C@@H]2[C@@H](CO)O1	nt	-5	-2	nt	0
COc1ccc(-c2c[n+](CC(=O)OC3CC(C)CCC3C(C)C)c3n2CCC3)cc1 (configuration not stated)	nt	9	15	4	43*
OC(COc1ccc2c(c1)OCO2)CN1CCCCC1 (configuration not stated)	0	-8	-3	-4	44*
COc1ccc(CC(CC(=O)O)C(=O)Nc2ccc(OC)cc2)cc1 (configuration not stated)	-5	nt	nt	3	nt
O=C(O)CN1C(=O)c2ccc(Oc3cccc4c3C(=O)N(CC(=O)O)C4=O)cc2C1=O	2	nt	nt	7	nt
Nc1ccc(-n2cnc3cc([N+](=O)[O-])ccc32)cc1	-1	nt	nt	3	nt
Cc1cccc(OCC(=O)NN=Cc2ccccc2C(=O)O)c1	nt	nt	nt	-1	nt
C[C@@H]1CN([C@H](C)CO)C(=O)c2cc(NC(=O)Nc3cccc4ccccc34)ccc2O[C@@H](C)CCCCO[C@H]1CN(C)C(=O)C1CCCCC1	nt	-5	-3	nt	-1
COc1cc(C=Nn2c(=S)[nH]nc(C)c2=O)cc([N+](=O)[O-])c1O	nt	nt	nt	19	nt
O=C(C1CCOCC1)N1C[C@@H]2[C@H](c3ccccc31)[C@@H](CO)N2Cc1ccccc1F	nt	4	1	nt	-1
Cc1cccn2c(=O)c(C=O)c(N3CCN(C)CC3)nc12	10	0	-2	3	0
COc1ccc(NC(=O)C2(C)Cc3c(-c4ccc5c(c4)OCO5)ccnc3O2)cn1 (configuration not stated)	-1	nt	0	nt	44*
COc1ccc(CN(C)C[C@H]2Oc3c(NC(=O)CCCCCC(=O)Nc4ccccc4N)cccc3C(=O)N([C@@H](C)CO)C[C@@H]2C)cc1	nt	7	-2	nt	-1
SMILES	NSD2 inh	SIRT5 inh	Casp6 inh	UCH37 inh	FGF22 binding
COc1ccc(OC)c(NC(=O)CSc2sc3c(O)cc(=O)[nH]c3c2C#N)c1	nt	13	43*	9	nt
C[C@@H]1CCCCO[C@@H](CN(C)CC2CC2)[C@H](C)CN([C@@H](C)CO)C(=O)c2cc(NS(=O)(=O)c3ccc(F)cc3)ccc2O1	nt	-2	-1	nt	0
Cn1cnc(S(=O)(=O)N2C[C@@H](O)COC[C@H]3O[C@@H](CC(=O)NC4Cc5ccccc5C4)CC[C@@H]32)c1	nt	12	0	nt	0
CC(=O)Nc1c(O)nc(SCC(=O)Nc2nnc(SCc3ccccc3)s2)[nH]c1=O	nt	4	80*	5	41
O=C(NCc1cccs1)c1nc2c(nnn2Cc2ccccc2Cl)c(=O)[nH]1	nt	nt	nt	0	nt
Cc1ccc(NC(=O)CC2S/C(=N/N=C\C=C\c3ccccc3)NC2=O)cc1Cl (configuration not stated)	nt	nt	nt	6	nt
O=C1c2cc(CO)cc(O)c2C(=O)c2c(O[C@@H]3OC(CO)[C@@H](O)[C@@H](O)[C@@H]3O)cccc21 (some centres not stated)	nt	4	10	3	0
CC(C)Oc1cccc(C(=O)C2CCCN(Cc3ccc(Oc4ncccn4)cc3)C2)c1 (configuration not stated)	4	-1	-2	-1	43*
C[C@@H]1CN([C@H](C)CO)C(=O)c2cc(NS(=O)(=O)c3ccccc3)ccc2O[C@@H](C)CCCCO[C@H]1CN(C)Cc1ccc(Cl)c(Cl)c1	nt	4	0	nt	1
COc1ccc(C(=O)c2c(-c3ccc(OC)cc3)oc3ccc(-c4cc(OC)c(OC)c(OC)c4)cc23)cc1	nt	-4	-1	0	0
Cc1oc(-c2ccc(Cl)cc2)nc1CN1CCCC(C(=O)N2CCOCC2)C1 (configuration not stated)	-2	22*	-2	-2	0
COc1ccc(NC(=O)N2CCN(c3ccc([N+](=O)[O-])cc3)CC2)cc1	-4	1	-1	1	43*
CN(CCC#N)C(=O)COC(=O)/C=C/c1cccs1	1	0	1	5	0
OC(CN1CCN(c2ccccc2)CC1)c1c[nH]c2ccccc12 (configuration not stated)	nt	nt	nt	24*	nt
Cc1ccc(NCC(=O)N/N=C/c2cc(O)ccc2[N+](=O)[O-])cc1	-3	-3	2	nt	43*
CCOc1ccc(CN2CCN(Cc3ccsc3)C(CCO)C2)cc1CO (configuration not stated)	nt	-2	-2	0	0
O=C(N/N=C/C1CC=CCC1)c1ccc(Cl)cc1O (configuration not stated)	-1	-4	62*	nt	0
Cc1[nH]n(-c2ccccc2)c(=O)c1C(c1ccc(O)c([N+](=O)[O-])c1)c1c(C)[nH]n(-c2ccccc2)c1=O	5	nt	nt	7	nt
O=C(CCCN1C(=O)/C(=C\c2ccccc2)SC1=S)N1CCOCC1	7	0	2	8	0
C[C@H]1COC[C@@H](C/C=C/c2ccccc2)N1c1ccccc1	nt	nt	-2	nt	43*
